Screening data from PubChem BioAssay.
KCNQ1 block – human KCNQ1 channel inhibition. AID 2642. CHO-K1 KCNQ1, FluxOR thallium flux fluorescence; active compounds read high. B-score at 10 µM. P51787. hit rate 1.3% among 310,000;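 active means compounds whose thallium flux B-score, printed positive for inhibition, exceeds three library SD while starting fluorescence stays within three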;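 further: channel opened by potassium depolarization with thallium stimulus after 20 min compound exposure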
Kir21 block – blocks the mouse Kir2.1 inward-rectifier potassium channel; B-score at 10 µM; hit rate 0.85% among 310,000; HEK293-Kir2.1, FluxOR thallium flux fluorescence; active compounds read low; AID 1672; P35561;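 active means fluorescence ratio B-score at or below minus 3 SD of library scores, with starting-brightness B-score within 2 SD, cut at about -4.2 in these data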;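 further: channel flux triggered by added potassium and thallium sulfate stimulus; B-score of peak minus minimum fluorescence over baseline after thallium stimulus; more negative B-score means stronger Kir2.1 block with less thallium influx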
hERG protect – hERG (human) protection from proarrhythmic block | CHO-hERG, FluxOR thallium flux, dofetilide IC70 present | activation (rescue from dofetilide block), less the hit threshold, % at 10 µM | hit rate 0.51% among 310,000 | AID 1511;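 active means activation above the mean of controls blocked by dofetilide plus 5 SD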;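 further: thallium influx through hERG after potassium depolarization seen as dye fluorescence rise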
KCNK9 inh – human KCNK9 channel inhibition; hit rate 1.2% among 310,000; HEK293 KCNK9, FluxOR thallium flux fluorescence; active compounds read low; Q9NPC2; B-score at 10 µM;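 active means ratio B-score over 3 SD below the library mean, with starting fluorescence within 5 SD of its mean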;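 further: negative B-score means less thallium flux so channel inhibition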
KCNQ1 act – potentiators or activators of human KCNQ1 potassium channel. P51787. CHO-K1 KCNQ1, thallium flux FluxOR fluorescence; active compounds read high. B-score at 10 µM. hit rate 0.35% among 310,000. AID 2648;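 active means fluorescence ratio B-score, a plate-corrected score, at least three library SD, with initial intensity B-score within 5 SD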
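Assay system: CHO-K1 cells stably expressing KCNQ1; Medium: assay buffer with matched DMSO; Also added: K+/Tl+ depolarizing stimulus; Dosing: single dose; Timing: dye 90 min, compound 20 min, room temperature; Measured by: kinetic FluxOR thallium fluorescence, 10-s 1-Hz baseline, 110-s post-stimulus read; Read-out: peak-minus-minimum fluorescence over initial fluorescence, negative-control normalized, B-scored.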
KCNK3 inh – human KCNK3 channel inhibition, primary screen; O14649; CHO-KCNK3 thallium flux, FluxOR fluorescence; active compounds read low; B-score at 10 µM; hit rate 0.84% among 340,000; AID 602410;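 active means B-score under library mean minus 4 SD, starting fluorescence ratio at most library mean plus 5 SD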;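 further: more negative B-score means stronger inhibition of thallium flux through KCNK3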
Target sequence (O14649 whole entry, looked up): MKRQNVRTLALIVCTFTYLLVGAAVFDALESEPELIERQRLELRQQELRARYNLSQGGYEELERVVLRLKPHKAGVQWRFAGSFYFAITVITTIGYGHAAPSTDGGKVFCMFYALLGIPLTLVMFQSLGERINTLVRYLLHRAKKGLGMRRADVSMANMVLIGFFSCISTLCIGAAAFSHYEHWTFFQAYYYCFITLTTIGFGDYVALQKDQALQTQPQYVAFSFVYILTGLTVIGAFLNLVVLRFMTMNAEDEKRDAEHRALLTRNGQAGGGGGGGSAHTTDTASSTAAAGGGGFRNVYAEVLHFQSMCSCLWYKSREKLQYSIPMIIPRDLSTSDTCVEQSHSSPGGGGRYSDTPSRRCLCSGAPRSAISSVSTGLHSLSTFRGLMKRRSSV
KCNK3 confirm – confirmation of human KCNK3 two-pore domain potassium channel inhibitors. shares compounds with KCNK3 inh. ratio percent of control, % at 10 µM. AID 651638. hit rate 99% among 2,400. CHO-KCNK3 thallium flux, FluxOR fluorescence; 0% buffer, 100% carvedilol maximal block;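 active means ratio percent of control, averaged over triplicates, above buffer control mean plus 5 SD, cut at about 64% in these data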;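 further: ratio is the fluorescence rise from min to max over baseline after thallium stimulus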
KCNK3 uninduced – activity in cells without induced KCNK3 expression; shares compounds with KCNK3 inh; non-induced KCNK3 parental cells, FluxOR thallium flux; active compounds read low; thallium flux ratio (lower = more inhibition) at 10 µM; hit rate 40% among 2,400;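 active means thallium flux ratio, averaged over three wells, more than 5 SD below the buffer control mean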;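 further: host cells are CHO cells without KCNK3 induction; ratio is peak minus trough fluorescence over baseline then normalized to buffer controls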
The depositor's hits bear a star; i = inactive; . = not tested or not shown. An excerpt weighted towards active compounds, which were near 3.7% of everything screened.

SMILES | KCNQ1 block | Kir21 block | hERG protect | KCNK9 inh | KCNQ1 act | KCNK3 inh | KCNK3 confirm | KCNK3 uninduced
CCOc1ccc(S(=O)(=O)N2CCC(C(=O)Nc3cc(S(C)(=O)=O)ccc3Cl)CC2)cc1 | . | . | . | . | . | i | . | .
COc1ccc(NC(=O)c2ccc(-n3c(C)ccc3C)cc2)c(OC)c1 | i | -0.61 | -8 | i | i | -8.8* | 124* | i
CCOC(=O)c1cc(C)sc1NC(=O)CSC1=NCCS1 | i | -2 | -9 | i | i | -12* | 119* | i
CC(=O)C1CCN(Cc2ccccc2)CC1 | i | 0 | 0 | i | i | i | . | .
COc1ccccc1/C=C1\SC(=S)N(N2C(=O)CCCC2=O)C1=O | i | 0.28 | -12 | i | i | -9.4* | 105* | i
O=C(Nc1ccccc1)c1sccc1Oc1ccc([N+](=O)[O-])cc1F | i | -0.2 | -9 | i | i | -9* | 113* | i
CN(c1ccccc1)S(=O)(=O)CS(=O)(=O)N(C)c1ccccc1 | . | . | . | . | . | i | . | .
O=C(Nc1cccc(NC(=O)c2ccccc2)n1)c1ccccc1 | i | 1.3 | -5 | i | i | -10* | 97* | i
O=C(Nc1cccc(OCC(=O)N2CCOCC2)c1)c1cccc([N+](=O)[O-])c1 | i | -2.6 | -11 | i | i | i | . | .
S=C(c1ccccc1)N1CCN(c2ccccc2)CC1 | . | . | . | . | . | i | . | .
CCOc1ccccc1CNC(c1ccccc1)c1ccccc1 | i | -1.5 | -12 | i | i | -10* | 67* | 0.16*
O=C(CNC(=O)c1ccco1)NCC(c1ccco1)N1CCCCC1 (stereo not drawn) | . | . | . | . | . | i | . | .
COc1ccccc1OCCCn1c(C)c(C#N)c2ccccc21 | i | -2 | -9 | i | i | -10* | 119* | 0.16*
CC(=O)N1CCN(C(=O)c2cccc(S(=O)(=O)N3CCOCC3)c2)CC1 | . | . | . | . | . | i | . | .
Cc1ccc(C)c(C(=O)CC2(O)C(=O)N(C)c3ccccc32)c1 (stereo not drawn) | i | -1.2 | -9 | i | i | i | . | .
CCCN(CCC)CCN1C(=O)C2C(C(=O)Nc3cccc(SC)c3)C3C=CC2(O3)C1C(=O)NC1CCCCC1 (stereo not drawn) | i | 1.4 | -10 | i | i | i | . | .
O=C(COC(=O)Cc1cccs1)NCc1ccc(F)cc1 | i | -0.3 | -15 | i | i | i | . | .
OCCCc1nc2n(n1)C(c1ccccc1)C=C(c1ccc(F)cc1)N2 (stereo not drawn) | i | -0.92 | -16 | i | i | i | . | .
COCC(C)n1c(SCc2cc(C(=O)OC)c(C)o2)nc2ccccc2c1=O (stereo not drawn) | i | -1.3 | -12 | i | i | -8.9* | 90* | i
O=C(c1c[nH]c(C(=O)C(Cl)(Cl)Cl)c1)c1ccc(F)cc1Cl | i | 0.14 | -15 | i | 8* | -11* | 88* | i
COc1ccc(S(=O)(=O)NCc2ccco2)cc1NC(=O)c1ccccc1 | i | -0.71 | -11 | i | i | i | . | .
COc1cc(/C=C(\C#N)c2nc3ccccc3n2C)cc(OC)c1O | 7* | -4.5 | -18 | i | i | -9.4* | 118* | 0.15*
COC(=O)C1SCCN1S(=O)(=O)c1ccc(Cl)cc1 (stereo not drawn) | i | 0.86 | -8 | i | i | i | . | .
CCC(=O)c1ccc(OCC(=O)OCC(=O)Nc2cccc(S(=O)(=O)N3CCCC3)c2)cc1 | . | . | . | . | . | i | . | .
Cc1ccc(S(=O)(=O)NCc2ccccc2)cc1C(=O)NCCc1ccc(S(N)(=O)=O)cc1 | . | . | . | . | . | i | . | .
SMILES | KCNQ1 block | Kir21 block | hERG protect | KCNK9 inh | KCNQ1 act | KCNK3 inh | KCNK3 confirm | KCNK3 uninduced
Cc1ccc(-c2nc3ncccc3o2)cc1NC(=O)COc1ccccc1 | i | 0.37 | -3 | i | i | i | . | .
O=C(COC(=O)c1cc(S(=O)(=O)N2CCc3ccccc3C2)ccc1Cl)NCc1ccco1 | i | -2.8 | -6 | i | i | -9.4* | 97* | i
Cc1[nH]c2ccccc2c1C(=O)C(=O)Nc1ccc2c(c1)OCO2 | i | 1.1 | -10 | i | i | i | . | .
O=C(Nc1cccc(C(F)(F)F)c1)C(Sc1ncnc2ccccc12)c1ccccc1 (stereo not drawn) | i | 0.93 | -12 | i | i | i | . | .
CC(=O)c1cccc(N(CC(=O)Nc2ccc(S(=O)(=O)N3CCCC3)cc2)S(C)(=O)=O)c1 | i | -0.07 | -6 | i | i | -9.5* | 0 | i
NC(=O)CSc1nc2cc(Cl)ccc2c(=O)n1C1CCCCC1 | i | -0.29 | -3 | i | i | -10* | 95* | i
CN1CCN(C2=C(NS(=O)(=O)c3cccs3)C(=O)c3ccccc3C2=O)CC1 | i | 0.63 | -7 | i | i | i | . | .
CCCOP(=O)(OCCC)C(Nc1ccc(C(C)C)cc1)c1ccc([N+](=O)[O-])cc1 (stereo not drawn) | i | 1.2 | -16 | i | i | -8.8* | 118* | 0.16*
CCc1nc(N2CCN(C(=S)NCCCOC)CC2)c2c3c(sc2n1)CCCC3 | i | -0.75 | -14 | i | i | -8.9* | 95* | 0.15*
COc1ccc(NC(=O)Cn2c(-c3ccccc3)cn(-c3ccc(C)cc3)c2=O)cc1 | i | -0.02 | -13 | i | i | i | . | .
CCCn1c(N)c(N2CCCCC2)c(=O)n(CC(=O)Nc2cccc(S(=O)(=O)N(C)C)c2)c1=O | . | . | . | . | . | i | . | .
CC(OC(=O)C1CCC1)C(=O)Nc1cc(Cl)cc(Cl)c1 (stereo not drawn) | i | -1.4 | -12 | i | i | -9* | 96* | i
CC1(c2nnc(Cc3ccccc3)o2)CC(c2cccc(F)c2)=NO1 (stereo not drawn) | i | -0.02 | -2 | i | i | i | . | .
CCC(CO)Nc1nc2ccc(Cl)cc2c2ccccc12 (stereo not drawn) | i | 0.05 | -7 | i | i | -9.2* | 98* | i
C[C@@H]1CN[C@@H](CCO)/C1=C\c1ccccc1 | . | . | . | . | . | i | . | .
CCN1CCN(S(=O)(=O)c2ccc(Cl)c(C(=O)N(CCc3ccccc3)Cc3ccccc3)c2)CC1 | . | . | . | . | . | i | . | .
COc1ccc(NC(=O)COc2ccccc2)c(OC)c1 | i | 0.18 | -8 | i | i | i | . | .
CN(C)S(=O)(=O)c1ccc(C(=O)NCc2ccco2)cc1 | i | 0.51 | -4 | i | i | -9.2* | 72* | i
COc1ccccc1/C=N/NC(=O)CSc1ccc2ccccc2n1 | i | 0.28 | -7 | i | i | -11* | 114* | i
CN(C)S(=O)(=O)c1cccc(NC(=O)COc2ccccc2C(=O)NCc2ccccc2)c1 | . | . | . | . | . | -12* | 119* | 0.16*
